Compound activity deposited in PubChem BioAssay by Broad Institute.
Sampled rows, rich in hits. Any-hit rate of the full collection: about 3.7%.
E-sel inducer – induces E-selectin expression in human endothelial cells. P16581. HUVEC E-selectin immunofluorescence imaging; normalized: neutral wells 0, TNF-alpha wells 100. activation, % at 7.58 µM. 0.37% of 260,000 active;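 active means mean E-selectin-positive cell signal at least 10% of the positive control, reached in at least 60% of replicates, without over 20% cell loss; inconclusive means no rule given, readout overlaps actives, possibly toxicity-flagged; inactive means the rest, including those meeting only one limit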
Target sequence (P16581 whole entry, looked up): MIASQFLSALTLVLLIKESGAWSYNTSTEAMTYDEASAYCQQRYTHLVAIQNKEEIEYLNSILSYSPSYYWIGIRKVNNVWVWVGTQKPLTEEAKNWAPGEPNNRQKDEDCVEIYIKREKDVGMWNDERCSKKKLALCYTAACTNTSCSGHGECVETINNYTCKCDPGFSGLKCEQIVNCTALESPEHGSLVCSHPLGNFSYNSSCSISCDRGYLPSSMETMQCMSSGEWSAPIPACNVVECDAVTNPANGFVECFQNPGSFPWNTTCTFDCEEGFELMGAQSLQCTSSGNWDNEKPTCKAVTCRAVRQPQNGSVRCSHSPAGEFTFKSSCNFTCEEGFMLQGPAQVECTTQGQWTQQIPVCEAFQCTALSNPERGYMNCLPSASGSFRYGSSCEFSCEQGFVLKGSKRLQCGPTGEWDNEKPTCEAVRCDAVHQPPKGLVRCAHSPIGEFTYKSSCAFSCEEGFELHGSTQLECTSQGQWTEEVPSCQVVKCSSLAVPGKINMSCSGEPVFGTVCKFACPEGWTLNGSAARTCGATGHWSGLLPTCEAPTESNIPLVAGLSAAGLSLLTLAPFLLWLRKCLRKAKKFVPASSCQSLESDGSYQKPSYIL
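System: HUVEC, human umbilical vein endothelial cells; quantity: 3,000 cells/well; buffer or medium: EGM-2 medium, gelatin-coated wells; dosing: single-point compound dose; detection: immunofluorescence imaging; evaluation: % PE-positive cells; benchmarks: TNF-alpha, DMSO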
DENV2 CPE – DENV2-induced cell death inhibition. AID 651640. DENV2-infected cells, cytopathic effect rescue, plate reader. CPE inhibition, % at 9.99 µM. 1.7% of 350,000 active; in the data active means CPE inhibition above about 20%, passing the limit was not always enough; inconclusive means no clear call, values can overlap the other calls; tested in BHK-21 cells;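 further: 0% = median of neutral control wells and 100% = median of positive control wells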
FGF22 binding – binders of recombinant human FGF22 by thermal shift. activity (Tm shift, normalised), % at 9.99 µM. 1.5% of 340,000 active. AID 651658. Q9HCT0. SYPRO orange fluorescence; percent of sucrose octasulfate shift, DMSO zero;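 active means mean Tm shift, scaled 0 neutral to 100 positive control, at about 1.3% or above, every replicate too, limit read from the data; inconclusive means no clear call, values can overlap the other calls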
F508del corr – CFTR F508del correction in bronchial cells | CFBE cells, YFP halide quenching; stimulated with forskolin plus potentiator P3; % fluorescence drop versus neutral controls | 0.36% of 350,000 active | AID 720511 | activity (quench increase), % at 7.58 µM;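 active means mean added fluorescence quench of at least 8% versus neutral control, with both replicates also reaching 8%; inconclusive means only one of the mean or replicate conditions met; inactive means mean below 8% and not both replicates reaching 8%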;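 further: cells transiently co-express mutant CFTR-F508del with the halide-sensitive YFP; corrector assay measuring rescue of mutant channel to the surface after 24 h compound exposure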
ERAP1 HTS inh – blocks human ERAP1 aminopeptidase activity | recombinant ERAP1, Leu-AMC fluorescence, 60 min | inhibition, % at 10.7 µM | 0.15% of 340,000 active;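 active means mean replicate inhibition of at least 30%, or all replicates individually reaching that 30% level; inactive means mean below 30% and not every replicate reaching it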;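 further: 0% = neutral control wells and 100% = L-leucinethiol positive control wells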
Active calls of the source: *; ? = inconclusive; nt = no result given.

SMILES	E-sel inducer	DENV2 CPE	FGF22 binding	F508del corr	ERAP1 HTS inh
CC(C)NC(=O)Nc1ccc2c(c1)C(=O)N([C@H](C)CO)C[C@H](C)[C@H](CN(C)S(=O)(=O)c1ccccc1)O2	-24	-5	0	-2	1
CO[C@H]1CN(C)C(=O)c2ccc(NC(=O)c3ccc(Oc4ccccc4)cc3)cc2OC[C@@H](C)NC[C@H]1C	1	31*	0	-4	-1
CCNc1nc(NCC)nc(C(=O)OCCO)n1	0	29*	0	1	0
CC(C)C#Cc1cnc2c(c1)C(=O)N([C@H](C)CO)C[C@H](C)[C@H](CN(C)Cc1cccc(F)c1)O2	0	-6	0	2	6
COc1ccc2c3c([nH]c2c1)[C@H](CO)N(S(C)(=O)=O)CC31CCN(Cc2cccc(F)c2)CC1	0	-33	nt	8.3*	nt
CCC(=O)N1CC2(C1)CN(CC1CCOCC1)[C@@H](CO)c1c2c2ccc(OC)cc2n1C	0	-8	0	2	-4
C[C@@H]1CN([C@@H](C)CO)C(=O)Cc2cc(NS(=O)(=O)c3ccc(F)cc3)ccc2O[C@@H]1CN(C)Cc1ccc(Oc2ccccc2)cc1	-1	-1	0	0	1
Cc1[nH]c2ccccc2c1/C=N/NC(=O)c1cc(-c2ccccc2)n[nH]1	17	?	1	-2	-4
CO[C@H]1CN(C)C(=O)c2cc(NC(=O)C3CC3)ccc2OC[C@@H](C)N(Cc2ccccc2)C[C@@H]1C	0	0	0	1	0
CCc1nnc(NC(=O)CSc2n[nH]c(-c3ccccc3O)n2)s1	nt	nt	1.8*	0	-1
O=C(C[C@H]1C[C@H]2c3cc(NC(=O)Nc4ccccc4)ccc3O[C@H]2[C@@H](CO)O1)NCCN1CCCCC1	1	-3	0	0	0
COc1cccc(NC(=O)Nc2ccc3c(c2)C(=O)N(C)[C@H]2CC[C@H](CC(=O)O)O[C@@H]2CO3)c1	0	2	0	5	nt
CCc1nc2sccc2c(=O)n1N	3	6	43*	0	-1
CC(C)NC(=O)N1[C@@H](CO)[C@@H](c2ccccc2)C12CN(Cc1ccccc1)C2	0	28*	0	-1	-1
C[C@@H](NC(=O)C[C@H]1C=C[C@@H](NC(=O)Nc2ccc3c(c2)OCO3)[C@@H](CO)O1)c1ccccc1	0	5	0	-4	1
O=C(CCc1ccccc1)Nc1ccc(S(=O)(=O)Nc2nccs2)cc1	0	1	0	-1	2
CCCNC(=O)C[C@@H]1CC[C@@H]2[C@H](COc3ccc(NC(=O)NCC)cc3C(=O)N2C)O1	0	7	0	0	0
N#C[C@H]1[C@@H](c2ccc(C#CC3CCCC3)cc2)[C@H](CO)N1S(=O)(=O)c1ccccc1	-1	21*	0	4	4
NC(=O)CSc1nccn1Cc1ccc(Cl)cc1	1	-3	0	1	0
CCCN(C)C[C@H]1OCCCC[C@H](C)Oc2ccc(NC(=O)Nc3cccc4ccccc34)cc2C(=O)N([C@@H](C)CO)C[C@H]1C	0	0	0	-1	0
CCS(=O)(=O)N[C@@H]1C=C[C@H](CC(=O)NC2Cc3ccccc3C2)O[C@H]1CO	0	0	0	-1	1
C[C@@H]1CCCCO[C@H](CN(C)S(=O)(=O)c2cn(C)cn2)[C@@H](C)CN([C@@H](C)CO)C(=O)c2cc(NS(=O)(=O)c3ccccc3)ccc2O1	0	-9	0	1	0
COc1cccc(OC)c1Nc1nc(C)nc2c1nnn2Cc1ccccc1Cl	0	60*	0	-3	3
COc1ccc(-c2ccc3c(c2)[C@H]2[C@H](CCN2S(=O)(=O)c2ccc(OC)cc2)[C@@H](CO)N3)cc1	2	-24	0	20*	nt
CN(C(=O)COC(=O)c1ccc2c(c1)OCO2)C1CCCCC1	0	-3	0	2	1
SMILES	E-sel inducer	DENV2 CPE	FGF22 binding	F508del corr	ERAP1 HTS inh
C[C@@H]1CN([C@H](C)CO)C(=O)Cc2cc(NC(=O)Nc3ccccc3)ccc2O[C@@H]1CN(C)Cc1ccc(C(=O)O)cc1	nt	?	0	-2	5
Cc1nc(SCc2ccc(O)c([N+](=O)[O-])c2)c([N+](=O)[O-])[nH]1	0	-2	0	0	55*
N#C[C@@H]1[C@H](c2ccc(C#Cc3ccccc3F)cc2)[C@@H](CO)N1C(=O)C1CC1	-1	82*	0	2	-5
CCN1CCN(C(=O)CSc2nc(N)cc(N)n2)CC1	-2	6	44*	0	-1
COc1ccc(S(=O)(=O)N2CCCCCC2)cc1C(=O)N(C)Cc1ccc(F)cc1	0	3	0	-1	-2
Cc1n[nH]c(=O)c2c(NC(=O)CSc3nnc(-c4ccco4)n3C)oc(C)c12	1	-3	1	4	-1
CCCNC(=O)N1CC2(C1)[C@H](c1ccccc1)[C@@H](CO)N2C(=O)C1CCCCC1	0	7	0	-1	0
C[C@@H]1CN([C@@H](C)CO)C(=O)c2cc(NS(=O)(=O)c3ccccc3)ccc2O[C@@H]1CN(C)Cc1ccncc1	-3	4	0	0	0
CNC(=O)C[C@@H]1CC[C@H]2[C@@H](COc3ccc(NC(=O)c4ccc(OC)cc4)cc3C(=O)N2C)O1	0	64*	0	1	0
NC(=O)c1ccc(NS(=O)(=O)c2ccc3ccccc3c2)cc1	0	-1	0	-3	0
Cc1ccc(C(NC(=O)N2CCCC2)C(Cl)Cl)cc1F (stereo unspecified)	nt	3	44*	1	3
COC(=O)CCc1cccc(CCC(=O)OC)c1	0	46*	0	-2	0
c1ccc(COc2ncnc3c2ncn3CCCNCc2cccs2)cc1	0	?	43*	2	0
C[C@@H]1CN([C@@H](C)CO)C(=O)c2cc(C3=CCCCC3)cnc2O[C@H]1CN(C)C(=O)NC1CCCC1	117*	8	0	-2	0
CC(=O)NC[C@@H]1[C@@H](c2ccc(-c3ccccc3)cc2)[C@H](CO)N1C(=O)C1CCC1	1	6	0	-1	-2
O=C(O)C(Cc1ccccc1)N1C(=O)C2CCCCC2C1=O (stereo unspecified)	nt	-3	0	-4	1
COc1ccc(NC(=S)NNC(=S)Nc2cccc(C(F)(F)F)c2)cc1	1	-5	0	-1	nt
O=S(=O)(c1ccccc1)N1C[C@H]2[C@@H](c3ccccc31)[C@@H](CO)N2Cc1ccccc1	0	27*	-1	2	1
O=C(COc1ccc(S(=O)(=O)NC2CCCCC2)cc1)NC1CCCC1	nt	-1	43*	0	-1
